The source made the active and inactive calls.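 Rule for the calls: active = recipient E. coli survival below 80% of the solvent-only control; inactive = survival at 80% of control or higher.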

In the assay the test system is E. coli V66 viability, colony formation, 1.5 h. Briefly: E. coli V66 viability reduction, late-stage follow-up, cytotoxicity control for AddAB inhibitor project, colony formation, single concentration, Hfr recombination (AID 623916). The note with it: at 100 µM. In outline: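 System: E. coli strain V66 recipients | Reagent: Hfr donor strain V1306 (HfrH), donor to recipient 1:10 | Compound: Single nominal 100 µM compound, present during pre-growth and mating | Times: 1.5 h total compound exposure | Technique: Colony counts of V66 on non-selective agar plates, CFU/mL | Benchmarks: DMSO vehicle control as viability reference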
As to `N#Cc1c(NC(=O)c2ccco2)sc2c1CCC2`, the result was inactive.

Consider `CCn1cc(C(=O)O)c(=O)c2cnc(N3CCN(C(=S)NC)CC3)nc21`, for which the outcome was inactive.

Consider `CCn1cc(C(=O)O)c(=O)c2cnc(N3CCN(C(=S)NC(C)c4ccccc4)CC3)nc21` (centres undefined), for which the result was inactive.

Turning to `CCn1cc(C(=O)O)c(=O)c2cnc(N3CCN(C(=S)Nc4ccccc4Cl)CC3)nc21`, the outcome was inactive.

Consider `CCn1cc(C(=O)O)c(=O)c2cc(F)c(N3CCN(C(=S)Nc4cccc(C(F)(F)F)c4)CC3)cc21`, for which the outcome was active.

Take `O=C(Nc1ncccn1)c1ccc([N+](=O)[O-])o1`: the outcome was inactive.

On to `Cc1ccc(C(=O)Nc2sc3c(c2C#N)CCCCC3)o1`, for which the result was inactive.

For `NC(=O)c1ccsc1NC(=O)COC(=O)c1ccc([N+](=O)[O-])o1`, the result was inactive.

`CCn1cc(C(=O)O)c(=O)c2cnc(N3CCN(C(=S)Nc4cccc(C(F)(F)F)c4)CC3)nc21`: the outcome was inactive.

Turning to `CC1(C)Cc2c(sc(NC(=O)c3ccco3)c2C#N)CO1`, the result was inactive.

Regarding `N#Cc1c(NC(=O)c2cnccn2)sc2c1CCCC2`, the result was inactive.

With `CCn1cc(C(=O)O)c(=O)c2cnc(N3CCN(C(=O)Nc4ccccc4)CC3)nc21`, the outcome was inactive.

For the compound `Cc1sc(NC(=O)c2ccc(Br)o2)c(C#N)c1C`, the outcome was inactive.

Turning to `CCn1cc(C(=O)O)c(=O)c2cnc(N3CCN(C(=S)Nc4ccc5c(c4)OCCO5)CC3)nc21`, the result was inactive.

On to `N#Cc1c(NC(=O)c2ccc(-c3ccccc3[N+](=O)[O-])o2)sc2c1CCCC2`, for which the outcome was inactive.

For the compound `CCn1cc(C(=O)O)c(=O)c2cnc(N3CCNCC3)nc21`, the outcome was inactive.

With `N#Cc1c(NC(=O)c2ccccc2)sc2c1CCC2`, the outcome was inactive.

Take `CCn1cc(C(=O)O)c(=O)c2cnc(N3CCN(C(=S)Nc4ccc5c(c4)OCO5)CC3)nc21`: the outcome was inactive.

On to `CCn1cc(C(=O)O)c(=O)c2cnc(N3CCN(C(=S)NC4CC5CCC4C5)CC3)nc21` (centres undefined), for which the outcome was inactive.

For the compound `CCn1cc(C(=O)O)c(=O)c2cnc(N3CCN(C(=S)Nc4ccccc4F)CC3)nc21`, the outcome was inactive.

Take `O=C(Nc1ccc(N2CCOCC2)cc1)c1ccc([N+](=O)[O-])o1`: the outcome was inactive.

With `Cc1ccc(C(=O)Nc2sc3c(c2C#N)CCC3)o1`, the result was inactive.

Turning to `N#Cc1c(NC(=O)c2ccccc2C(=O)O)sc2c1CCCC2`, the outcome was inactive.

For the compound `CCn1cc(C(=O)O)c(=O)c2cnc(N3CCN(C(=S)Nc4ccccc4C)CC3)nc21`, the result was inactive.

With `N#Cc1c(NC(=O)c2ccc([N+](=O)[O-])o2)sc2c1CCC2`, the result was inactive.

Consider `CC1CCc2c(sc(NC(=O)c3ccc([N+](=O)[O-])o3)c2C#N)C1` (centres undefined), for which the outcome was inactive.

Consider `CCn1cc(C(=O)O)c(=O)c2cnc(N3CCN(C(=S)NC(=O)c4ccco4)CC3)nc21`, for which the outcome was inactive.

As to `CCn1cc(C(=O)O)c(=O)c2cnc(N3CCN(C(=S)Nc4ccccc4)CC3)nc21`, the result was inactive.

As to `Nc1c(NC(=O)c2ccc([N+](=O)[O-])o2)sc2c1CCCC2`, the result was inactive.

Regarding `N#Cc1c(NC(=O)C2CC=CCC2C(=O)O)sc2c1CCC2` (centres undefined), the outcome was inactive.

For the compound `CCn1cc(C(=O)O)c(=O)c2cnc(N3CCN(C(=S)Nc4ccc(Cl)cc4)CC3)nc21`, the result was inactive.

For the compound `CCn1cc(C(=O)O)c(=O)c2cnc(N3CCN(C(=S)NC(=O)c4cccc(C)c4)CC3)nc21`, the result was inactive.

With `N#Cc1c(NC(=O)c2ccc([N+](=O)[O-])o2)sc2c1CCCC2`, the outcome was inactive.

With `Cc1ccc2nc(/C(C#N)=C\c3ccc([N+](=O)[O-])o3)[nH]c2c1`, the result was inactive.

For the compound `CCn1cc(C(=O)O)c(=O)c2cnc(N3CCN(C(=S)NC(=O)c4ccccc4Cl)CC3)nc21`, the result was inactive.

Turning to `CC1CCc2c(sc(NC(=O)c3ccc([N+](=O)[O-])o3)c2N)C1` (centres undefined), the outcome was inactive.

Take `CCn1cc(C(=O)O)c(=O)c2cnc(N3CCN(C(=S)NC(=O)c4cccnc4)CC3)nc21`: the outcome was inactive.

For `O=C(NCc1cccnc1)c1ccc([N+](=O)[O-])o1`, the outcome was inactive.

On to `C=CCn1c(Sc2ncc([N+](=O)[O-])s2)n[nH]c1=O`, for which the outcome was inactive.

In the case of `C=CCNC(=S)N1CCN(c2ncc3c(=O)c(C(=O)O)cn(CC)c3n2)CC1`, the outcome was inactive.

Regarding `CCn1cc(C(=O)O)c(=O)c2cnc(N3CCN(C(=S)Nc4ccccc4C(F)(F)F)CC3)nc21`, the outcome was inactive.

As to `CCn1cc(C(=O)O)c(=O)c2cnc(N3CCN(C(=S)Nc4ccc(F)cc4)CC3)nc21`, the result was inactive.

Regarding `CCn1cc(C(=O)O)c(=O)c2cnc(N3CCN(C(=S)Nc4ccccc4OC)CC3)nc21`, the result was inactive.

Take `Cc1cccnc1NC(=O)c1ccc([N+](=O)[O-])o1`: the outcome was inactive.

With `N#Cc1c(NC(=O)c2cccc(F)c2)sc2c1CCCC2`, the result was inactive.

On to `O=C(Nc1cccc(NC(=O)c2ccccc2Cl)c1)c1ccc([N+](=O)[O-])o1`, for which the result was inactive.

Take `CCn1cc(C(=O)O)c(=O)c2cnc(N3CCN(C(=S)NCc4ccccc4)CC3)nc21`: the outcome was inactive.

In the case of `CC(=O)Nc1ccc2nc(NC(=O)c3ccc([N+](=O)[O-])o3)sc2c1`, the outcome was inactive.

On to `O=C(OCC(=O)c1cccs1)c1ccc([N+](=O)[O-])o1`, for which the result was inactive.

These data come from PubChem BioAssay AID623916 (The Scripps Research Institute Molecular Screening Center, 2012).
